Measured values published in ChEMBL document CHEMBL2040770, “Finger loop inhibitors of the HCV NS5b polymerase. Part II. Optimization of tetracyclic indole-based macrocycle leading to the discovery of TMC647055” (Bioorg Med Chem Lett, 2012).

Key:
[1] = Oral bioavailability in Sprague-Dawley rat at 10 mg/kg; format: ADME, organism-based; conditions: in vivo
How it was run: (§1)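 Male Sprague–Dawley rats (n = 3) given a single iv dose of 2 mg/kg in PEG400/saline 70:30 and a single oral dose of 10 mg/kg in PEG400/2% vitamin E-TPGS. Plasma kinetics were followed to give plasma clearance, Cmax and oral bioavailability.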

[2] = system: Hepatitis C virus; test: Antiviral activity against Hepatitic C virus genotype 1b clone ET infected in human Huh7 replicon cells after 72 hrs by luciferase reporter gene assay; format: functional, organism-based, Hepacivirus hominis; conditions: Huh-7, 72 h
[3] = Drug uptake in Sprague-Dawley rat liver at 10 mg/kg, po measured after 7 hrs; format: ADME, organism-based; design: dose 10 mg/kg, route oral; conditions: read-out: Drug uptake
How it was run: (§2)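 Male Sprague–Dawley rats (n = 3) received a single oral dose of 10 mg/kg in PEG400/2% vitamin E-TPGS. Liver concentration was measured 7 h post-dosing, and the liver/plasma concentration ratio was taken at that same 7 h time point.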

[4] = Ratio of drug uptake in Sprague-Dawley rat liver to plasma at 10 mg/kg, po measured after 7 hrs; format: ADME, organism-based; design: dose 10 mg/kg, route oral; how it was run: as §2
[5] = Clearance in Sprague-Dawley rat at 2 mg/kg, iv and 10 mg/kg, po; format: ADME, organism-based; conditions: in vivo; how it was run: as §1
[6] = Metabolic stability in human liver microsomes assessed as compound metabolized at 5 uM after 15 mins; format: ADME, Microsome; conditions: read-out: Drug metabolism
How it was run: (§3)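 Rat or human liver microsomes incubated with compound at 5 µM for 15 min. Stability is given as % of compound metabolized.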

[7] = Metabolic stability in rat liver microsomes assessed as compound metabolized at 5 uM after 15 mins; format: ADME, Microsome; conditions: read-out: Drug metabolism; how it was run: as §3
[8] = Selectivity index, ratio of CC50 for human Huh7 cells to EC50 for Hepatitic C virus genotype 1b clone ET; format: toxicity, cell-based, Huh-7; conditions: read-out: Ratio CC50/EC50
How it was run: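 Selectivity index computed in Huh-7 cells as CC50/EC50.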

[9] = Cmax in Sprague-Dawley rat at 10 mg/kg, po; format: ADME, organism-based; design: dose 10 mg/kg, route oral; conditions: in vivo; how it was run: as §1
[10] = Plasma clearance in dog at 10 mg/kg, po; format: ADME, organism-based, Canis lupus familiaris; design: dose 10 mg/kg, route oral
[11] = Oral bioavailability in dog at 10 mg/kg; format: ADME, organism-based, Canis lupus familiaris; conditions: in vivo
[12] = system: Canis familiaris; test: Volume of distribution at steady state in dog at 10 mg/kg, po; format: ADME, organism-based, Canis lupus familiaris; design: dose 10 mg/kg, route oral; conditions: in vivo
[13] = species: Rattus norvegicus; test: Drug metabolism in Sprague-Dawley rat assessed as reactive acyl glucuronides formation; format: ADME, organism-based; conditions: in vivo
[14] = Cmax in dog at 10 mg/kg, po; format: ADME, organism-based, Canis lupus familiaris; design: dose 10 mg/kg, route oral; conditions: in vivo
How it was run: (§4)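 Dogs given a single oral dose of 10 mg/kg. Peak plasma concentration and plasma AUC extrapolated to infinity were determined, reported in µM and µM h.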

[15] = AUC (0 to infinity) in dog at 10 mg/kg, po; format: ADME, organism-based, Canis lupus familiaris; design: time infinity, dose 10 mg/kg, route oral; conditions: plasma; how it was run: as §4
[16] = Inhibition of cytochrome P450; format: ADME

bioavailability [1] [%] | concentration at 7 h [3] [µg/mL] | Kp at 7 h [4] | clearance [5] [L/h/kg] | SMILES | EC50 [2] [µM] | metabolised at 0.25 h, 5 µM [6] [%] | metabolised at 0.25 h, 5 µM [7] [%] | selectivity ratio [8] | other results
21 | 1.72 | 64 | 7.7 | CN1CCOCCN(C)S(=O)(=O)NC(=O)c2ccc3c(C4CCCCC4)c(n(C)c3c2)-c2ccccc2OCC1=O | 0.19 | – | – | – | –
– | – | – | – | COc1ccc2c(c1)C=C1Cn3c-2c(C2CCCCC2)c2ccc(cc23)C(=O)NS(=O)(=O)N(C)CCCCCCN(C)C1=O | 0.16 | 99 | 46 | 150 | –
76 | 5 | 23 | 2.4 | COc1ccc2c(c1)C=C1Cn3c-2c(C2CCCCC2)c2ccc(cc23)C(=O)NS(=O)(=O)N(C)CCCCN(C)C1=O | 0.082 | 56 | 26 | > 330 | Cmax [9]: 0.8 µg/mL
– | – | – | – | COc1ccc2c(c1)C=C1Cn3c-2c(C2CCCCC2)c2ccc(cc23)C(=O)NS(=O)(=O)N(C)CCCN(C)C1=O | 0.68 | 18 | 28 | 72 | –
– | – | – | – | COc1ccc2c(c1)C=C1Cn3c-2c(C2CCCCC2)c2ccc(cc23)C(=O)NS(=O)(=O)NCCN(C)CCNC1=O | 0.47 | 7 | 23 | > 68 | –
– | – | – | – | COc1ccc2c(c1)C=C1Cn3c-2c(C2CCCCC2)c2ccc(cc23)C(=O)NS(=O)(=O)N(C)CCN(C)CCNC1=O | 0.55 | – | – | > 58 | –
– | – | – | – | COc1ccc2c(c1)C=C1Cn3c-2c(C2CCCCC2)c2ccc(cc23)C(=O)NS(=O)(=O)N2CCN(CCNC1=O)CC2 | 0.86 | 10 | 16 | > 40 | –
– | – | – | – | CN1CCOCCN(C)S(=O)(=O)NC(=O)c2ccc3c(C4CCCCC4)c4n(c3c2)CC(=Cc2cc(Cl)ccc2-4)C1=O | 0.28 | 16 | 22 | 150 | –
– | – | – | – | CN1CCCCN(C)S(=O)(=O)NC(=O)c2ccc3c(C4CCCCC4)c4n(c3c2)CC(=Cc2ccc(Cl)cc2-4)C1=O | 14.5 | 29 | 30 | > 2 | –
– | – | – | – | COc1ccc2c(c1)C=C1Cn3c-2c(C2CCCCC2)c2ccc(cc23)C(=O)NS(=O)(=O)N(C)CCCCNC1=O | 0.912 | 20 | 13 | > 40 | –
– | – | – | – | COc1ccc2c(c1)C=C1Cn3c-2c(C2CCCCC2)c2ccc(cc23)C(=O)NS(=O)(=O)NCCCCN(C)C1=O | 0.55 | 27 | 25 | > 58 | –
– | – | – | – | COc1ccc2c(c1)C=C1Cn3c-2c(C2CCCCC2)c2ccc(cc23)C(=O)NS(=O)(=O)N(C(C)C)CCCCN(C)C1=O | 0.33 | 80 | 12 | > 100 | –
51 | 3.2 | 38 | 5.2 | COc1ccc2c(c1)C1C[C@]13Cn1c-2c(C2CCCCC2)c2ccc(cc21)C(=O)NS(=O)(=O)N(C)CCOCCN(C)C3=O (stereo not given in full) | 0.04 | 95 | 72 | – | –
– | – | – | – | COc1ccc2c(c1)C1C[C@@]13Cn1c-2c(C2CCCCC2)c2ccc(cc21)C(=O)NS(=O)(=O)N(C)CCOCCN(C)C3=O (stereo not given in full) | 0.8 | – | – | – | –
15 | 0.898 | 22 | 3.2 | COc1ccc2c(c1)C[C@@H]1Cn3c-2c(C2CCCCC2)c2ccc(cc23)C(=O)NS(=O)(=O)N(C)CCOCCN(C)C1=O | – | 63 | 42 | – | –
– | – | – | – | CCN(CC)C1CCN(C(=O)Cn2c(-c3ccc(Cl)cc3)c(C3CCCCC3)c3ccc(C(=O)O)cc32)CC1 | 0.127 | – | – | – | –
> 66 | 7.8 | 46 | 3.2 | COc1ccc2c(c1)C=C1Cn3c-2c(C2CCCCC2)c2ccc(cc23)C(=O)NS(=O)(=O)N(C)CCOCCN(C)C1=O [TMC-647055] | 0.082 | 35 | 30 | > 300 | CL/F [10]: 0.54 L/h/kg; bioavailability [11]: 87%; Vdss [12]: 0.32 L/kg; Drug metabolism [13]: Not Active; Cmax [14]: 10.2 µM; Cmax [9]: 0.44 µg/mL; AUC(0-inf) [15]: 25.8 µM·h; inhibition (INH) [16]: Not Active

SMILES | bioavailability [1] [%] | concentration at 7 h [3] [µg/mL] | Kp at 7 h [4] | clearance [5] [L/h/kg] | EC50 [2] [µM] | metabolised at 0.25 h, 5 µM [6] [%] | metabolised at 0.25 h, 5 µM [7] [%] | selectivity ratio [8] | other results
COc1ccc2c(c1)C=C1Cn3c-2c(C2CCCCC2)c2ccc(cc23)C(=O)NS(=O)(=O)N(C)CCCCCNC1=O | 6 | 6.32 | 341 | 4.2 | 0.13 | 32 | 27 | > 400 | Cmax [9]: 0.03 µg/mL
CN1CCOCCN(C)S(=O)(=O)NC(=O)c2ccc3c(C4CCCCC4)c4n(c3c2)CC(=Cc2cc(F)ccc2-4)C1=O | 52 | 6.56 | 62 | 3.7 | 0.072 | 38 | 37 | > 250 | Cmax [9]: 0.272 µg/mL
COc1ccc2c(c1)C=C1Cn3c-2c(C2CCCCC2)c2ccc(cc23)C(=O)NS(=O)(=O)N(C)CCN2CCN(CC2)C1=O | 3 | 0.299 | 108 | 9.4 | 0.18 | 26 | 17 | > 170 | Cmax [9]: 0.006 µg/mL
